≈ marks a conversion by molar mass, not a printed value.
Legend:
Pseudomonas aeruginosa [1] = assay: Ratio of MIC for Pseudomonas aeruginosa PAO1 harboring siderophore receptor piuA, pfeA and pirA mutant to MIC for wild type Pseudomonas aeruginosa PAO1 in medium containing aztreonam and low-Fe by CLSI broth microdilution method; type: functional
Pseudomonas aeruginosa [2] = assay: Antibacterial activity against Pseudomonas aeruginosa PAO1 in medium containing aztreonam and low-Fe by CLSI broth microdilution method; type: functional
Pseudomonas aeruginosa [3] = assay: Antibacterial activity against Pseudomonas aeruginosa PAO1 harboring siderophore receptor pfeA mutant in Mueller-Hinton broth medium by CLSI broth microdilution method; type: functional
In short: (§1)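 MIC by CLSI broth microdilution in standard Mueller Hinton broth. Tested against wild-type P. aeruginosa PAO1 and an isogenic panel lacking one or more siderophore receptors.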

Pseudomonas aeruginosa [4] = assay: Ratio of MIC for Pseudomonas aeruginosa PAO1 harboring siderophore receptor pirA and pfeA double mutant to MIC for wild type Pseudomonas aeruginosa PAO1 in medium containing low-Fe by CLSI broth microdilution method; type: functional
In short: (§2)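 Ratio of strain MIC to PAO1 MIC. Both MICs were obtained by CLSI broth microdilution in iron-depleted modified Mueller Hinton broth. A shift greater than 4× versus the parent was read as the deleted receptor(s) taking part in uptake.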

[5] = target: Penicillin-binding protein 1A (Pseudomonas aeruginosa PAO1, UniProt Q07806); assay: Displacement of fluorescent Bocillin FL from N-terminal His tagged Pseudomonas aeruginosa PAO1 PBP1a (residues 36 to 822) expressed in Escherichia coli BL21 (Gold cells)
Pseudomonas aeruginosa [6] = assay: Ratio of MIC for Pseudomonas aeruginosa PAO1 harboring siderophore receptor piuA and pfeA double mutant in MHB medium to MIC for Pseudomonas aeruginosa PAO1 harboring siderophore receptor piuA and pfeA double mutant in medium containing low-Fe by CLSI broth microdilution method; type: functional
Escherichia coli [7] = assay: Antibacterial activity against Escherichia coli DH5alpha expressing beta-lactamase OXA-24/40 by CLSI broth microdilution method; type: functional; conditions: DH5[alpha]
Pseudomonas aeruginosa [8] = assay: Ratio of MIC for Pseudomonas aeruginosa PAO1 harboring siderophore receptor piuA and pirA double mutant to MIC for wild type Pseudomonas aeruginosa PAO1 in medium containing low-Fe by CLSI broth microdilution method; type: functional
In short: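 CLSI broth microdilution MICs in a modified Mueller-Hinton broth depleted of iron to mimic low in vivo iron. Tested against wild-type PAO1 and isogenic siderophore receptor knockout strains. Reported as the knockout-strain MIC divided by the PAO1 MIC in the same iron-depleted medium.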

Pseudomonas aeruginosa [9] = assay: Antibacterial activity against Pseudomonas aeruginosa PAO1 harboring siderophore receptor piuA, pfeA and pirA mutant in medium containing low-Fe by CLSI broth microdilution method; type: functional
In short: (§3)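 MIC by CLSI broth microdilution in a modified Mueller Hinton broth depleted of iron to mimic the low-iron in vivo environment. Tested against PAO1 and isogenic strains lacking one or more siderophore receptors.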

Escherichia coli [10] = assay: Antibacterial activity against Escherichia coli DH5alpha expressing beta-lactamase SHV-12 by CLSI broth microdilution method; type: functional; conditions: DH5[alpha]
Pseudomonas aeruginosa [11] = assay: Antibacterial activity against Pseudomonas aeruginosa PAO1 harboring siderophore receptor piuA and pfeA double mutant in Mueller-Hinton broth medium by CLSI broth microdilution method; type: functional; in short: as §1
Pseudomonas aeruginosa [12] = assay: Ratio of MIC for Pseudomonas aeruginosa PAO1 harboring siderophore receptor fptA mutant to MIC for wild type Pseudomonas aeruginosa PAO1 in medium containing low-Fe by CLSI broth microdilution method; type: functional; in short: as §2
Pseudomonas aeruginosa [13] = assay: Antibacterial activity against Pseudomonas aeruginosa PAO1 harboring siderophore receptor piuA and pirA double mutant in medium containing aztreonam and low-Fe by CLSI broth microdilution method; type: functional
Pseudomonas aeruginosa [14] = assay: Ratio of MIC for Pseudomonas aeruginosa PAO1 harboring siderophore receptor piuA and pirA double mutant to MIC for wild type Pseudomonas aeruginosa PAO1 in Mueller-Hinton broth medium by CLSI broth microdilution method; type: functional
In short: (§4)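 Broth microdilution MIC per CLSI in standard Mueller-Hinton broth, run against wild-type P. aeruginosa PAO1 and isogenic PAO1 strains lacking one or more siderophore receptors. Value is the mutant-strain MIC divided by the PAO1 MIC.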

Pseudomonas aeruginosa [15] = assay: Antibacterial activity against Pseudomonas aeruginosa PAO1 harboring siderophore receptor fpvA mutant in Mueller-Hinton broth medium by CLSI broth microdilution method; type: functional; in short: as §1
Escherichia coli [16] = assay: Antibacterial activity against Escherichia coli DH5alpha expressing beta-lactamase NDM-1 by CLSI broth microdilution method; type: functional; conditions: DH5[alpha]
Pseudomonas aeruginosa [17] = assay: Antibacterial activity against Pseudomonas aeruginosa PAO1 by CLSI broth microdilution method; type: functional
Pseudomonas aeruginosa [18] = assay: Antibacterial activity against Pseudomonas aeruginosa PAO1 in medium containing low-Fe by CLSI broth microdilution method; type: functional; in short: as §3
Pseudomonas aeruginosa [19] = assay: Ratio of MIC for Pseudomonas aeruginosa PAO1 harboring siderophore receptor piuA and fpvA double mutant to MIC for wild type Pseudomonas aeruginosa PAO1 in Mueller-Hinton broth medium by CLSI broth microdilution method; type: functional; in short: as §4
Pseudomonas aeruginosa [20] = assay: Ratio of MIC for Pseudomonas aeruginosa PAO1 harboring siderophore receptor piuA and pirA double mutant in MHB medium to MIC for Pseudomonas aeruginosa PAO1 harboring siderophore receptor piuA and pirA double mutant in medium containing low-Fe by CLSI broth microdilution method; type: functional
Escherichia coli [21] = assay: Antibacterial activity against Escherichia coli DH5alpha expressing beta-lactamase KPC-3 by CLSI broth microdilution method; type: functional; conditions: DH5[alpha]
Pseudomonas aeruginosa [22] = assay: Ratio of MIC for Pseudomonas aeruginosa PAO1 harboring siderophore receptor fpvA mutant to MIC for wild type Pseudomonas aeruginosa PAO1 in medium containing low-Fe by CLSI broth microdilution method; type: functional; in short: as §2
Pseudomonas aeruginosa [23] = assay: Ratio of MIC for Pseudomonas aeruginosa PAO1 harboring siderophore receptor piuA mutant in MHB medium to MIC for Pseudomonas aeruginosa PAO1 harboring siderophore receptor piuA mutant in medium containing low-Fe by CLSI broth microdilution method; type: functional
Pseudomonas aeruginosa [24] = assay: Antibacterial activity against Pseudomonas aeruginosa PAO1 harboring siderophore receptor piuA and fpvA double mutant in medium containing low-Fe by CLSI broth microdilution method; type: functional; in short: as §3
Escherichia coli [25] = assay: Antibacterial activity against Escherichia coli DH5alpha expressing beta-lactamase SHV-5 by CLSI broth microdilution method; type: functional; conditions: DH5[alpha]
Escherichia coli [26] = assay: Antibacterial activity against Escherichia coli DH5alpha expressing beta-lactamase TEM-24 by CLSI broth microdilution method; type: functional; conditions: DH5[alpha]
Pseudomonas aeruginosa [27] = assay: Antibacterial activity against Pseudomonas aeruginosa PAO1 harboring siderophore receptor piuA and pfeA double mutant in medium containing low-Fe by CLSI broth microdilution method; type: functional; in short: as §3
Pseudomonas aeruginosa [28] = assay: Antibacterial activity against Pseudomonas aeruginosa PAO1 harboring siderophore receptor piuA, pfeA and pirA mutant in Mueller-Hinton broth medium by CLSI broth microdilution method; type: functional; in short: as §1
Pseudomonas aeruginosa [29] = assay: Ratio of MIC for Pseudomonas aeruginosa PAO1 harboring siderophore receptor piuA and fpvA double mutant in MHB medium to MIC for Pseudomonas aeruginosa PAO1 harboring siderophore receptor piuA and fpvA double mutant in medium containing low-Fe by CLSI broth microdilution method; type: functional
Pseudomonas aeruginosa [30] = assay: Antibacterial activity against Pseudomonas aeruginosa PAO1 harboring siderophore receptor piuA and pirA double mutant in Mueller-Hinton broth medium by CLSI broth microdilution method; type: functional; in short: as §1
Pseudomonas aeruginosa [31] = assay: Ratio of MIC for Pseudomonas aeruginosa PAO1 harboring siderophore receptor pirA and pfeA double mutant to MIC for wild type Pseudomonas aeruginosa PAO1 in medium containing aztreonam and low-Fe by CLSI broth microdilution method; type: functional
Pseudomonas aeruginosa [32] = assay: Ratio of MIC for Pseudomonas aeruginosa PAO1 harboring siderophore receptor pfeA mutant to MIC for wild type Pseudomonas aeruginosa PAO1 in medium containing low-Fe by CLSI broth microdilution method; type: functional; in short: as §2

Sequence of Penicillin-binding protein 1A (Q07806 whole entry, the tested form may be a part): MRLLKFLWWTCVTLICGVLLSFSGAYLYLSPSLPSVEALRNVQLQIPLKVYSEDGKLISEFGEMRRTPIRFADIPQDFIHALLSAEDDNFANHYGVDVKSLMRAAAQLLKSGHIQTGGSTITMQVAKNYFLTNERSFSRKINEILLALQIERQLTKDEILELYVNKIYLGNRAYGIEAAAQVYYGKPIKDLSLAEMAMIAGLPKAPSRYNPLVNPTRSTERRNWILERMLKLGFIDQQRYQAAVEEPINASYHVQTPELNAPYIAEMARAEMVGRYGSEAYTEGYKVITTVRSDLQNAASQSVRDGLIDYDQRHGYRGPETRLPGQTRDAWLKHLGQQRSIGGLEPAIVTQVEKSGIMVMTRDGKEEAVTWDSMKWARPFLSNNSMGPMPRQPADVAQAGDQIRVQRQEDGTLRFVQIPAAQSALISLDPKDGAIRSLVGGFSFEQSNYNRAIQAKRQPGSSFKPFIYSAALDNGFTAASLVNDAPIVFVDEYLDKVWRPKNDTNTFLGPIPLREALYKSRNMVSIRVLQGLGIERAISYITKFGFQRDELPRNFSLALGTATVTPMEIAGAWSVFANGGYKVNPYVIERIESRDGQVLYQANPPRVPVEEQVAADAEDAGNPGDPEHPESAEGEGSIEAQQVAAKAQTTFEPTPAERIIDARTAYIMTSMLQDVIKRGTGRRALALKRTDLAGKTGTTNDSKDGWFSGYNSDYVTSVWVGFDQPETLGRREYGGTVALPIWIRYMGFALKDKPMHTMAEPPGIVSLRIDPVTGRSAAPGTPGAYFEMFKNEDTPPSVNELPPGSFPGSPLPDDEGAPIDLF

CC(C)(O/N=C(\C(=O)N[C@H]1CON(C2(C(=O)O)C[C@H](N3C(=O)c4cc(O)c(O)cc4C3=O)C(=O)O2)C1=O)c1csc(N)n1)C(=O)O (some centres not stated)
Ratio (Pseudomonas aeruginosa [1]): 1
MIC (Pseudomonas aeruginosa [2]): 4 µg/mL (≈ 6.04 µM)
MIC (Pseudomonas aeruginosa [3]): 0.5 µg/mL (≈ 0.755 µM)
Ratio (Pseudomonas aeruginosa [4]): 1
IC50 [5]: 30 nM
Ratio (Pseudomonas aeruginosa [6]): 64
MIC (Escherichia coli [7]): 0.03 µg/mL (≈ 0.0453 µM)
Ratio (Pseudomonas aeruginosa [8]): >=8
MIC (Pseudomonas aeruginosa [9]): 0.25 µg/mL (≈ 0.377 µM)
MIC (Escherichia coli [10]): 0.015 µg/mL (≈ 0.0226 µM)
MIC (Pseudomonas aeruginosa [11]): 8 µg/mL (≈ 12.1 µM)
Ratio (Pseudomonas aeruginosa [12]): >=2
MIC (Pseudomonas aeruginosa [13]): 4 µg/mL (≈ 6.04 µM)
Ratio (Pseudomonas aeruginosa [14]): 32
MIC (Pseudomonas aeruginosa [15]): 16 µg/mL (≈ 24.1 µM)
MIC (Escherichia coli [16]): 0.03 µg/mL (≈ 0.0453 µM)
MIC (Pseudomonas aeruginosa [17]): 0.5 µg/mL (≈ 0.755 µM)
MIC (Pseudomonas aeruginosa [18]): ≤ 0.03 µg/mL
Ratio (Pseudomonas aeruginosa [19]): 32
Ratio (Pseudomonas aeruginosa [20]): 64
MIC (Escherichia coli [21]): 0.03 µg/mL (≈ 0.0453 µM)
Ratio (Pseudomonas aeruginosa [22]): 1
Ratio (Pseudomonas aeruginosa [23]): 64
MIC (Pseudomonas aeruginosa [24]): 0.25 µg/mL (≈ 0.377 µM)
MIC (Escherichia coli [25]): 0.03 µg/mL (≈ 0.0453 µM)
MIC (Escherichia coli [26]): 0.06 µg/mL (≈ 0.0906 µM)
MIC (Pseudomonas aeruginosa [27]): 0.125 µg/mL (≈ 0.189 µM)
MIC (Pseudomonas aeruginosa [28]): 16 µg/mL (≈ 24.1 µM)
Ratio (Pseudomonas aeruginosa [29]): 64
MIC (Pseudomonas aeruginosa [30]): 16 µg/mL (≈ 24.1 µM)
Ratio (Pseudomonas aeruginosa [31]): 1
Ratio (Pseudomonas aeruginosa [32]): 1
